In brackets after ≈: the same amount, converted by molar mass. Like-named read-outs stand apart in the source and are kept apart here.
How the values were obtained:
[1] = test system: Bacillus cereus (NCIM-2458); assay: MIC, broth microdilution; type: cell-based; settings: NCIM2458, read-out: Minimum inhibitory concentration (MIC), BC
How it was run: (§1)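 Broth microdilution per CLSI in Mueller-Hinton broth, using two-fold serial dilutions of test compound and reference drugs from 512 to 0.25. Bacterial broth cultures were grown 2-6 h to 0.5 McFarland turbidity, then diluted with sterile solution to the final inoculum. MIC is reported in µg/mL.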

[2] = test system: Candida albicans (NCIM 2087); assay: MIC, broth microdilution; type: cell-based; settings: NCIM2087, read-out: Minimum inhibitory concentration (MIC), CA
How it was run: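 CLSI broth microdilution in Sabouraud liquid medium, with test compound two-fold serially diluted from 512 to 0.25. Fungal broth culture grown 24 h at 35 °C to 0.5 McFarland turbidity, then adjusted with sterile solution to a final […] inoculum. MIC expressed in µg/mL.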

[3] = test system: Yellow Fever virus; assay: microbe, parasite or virus in culture; type: cell-based; settings: Yellow fever virus, Vero, read-out: Antiviral EC50, Yellow Fever virus
[4] = test system: Human Coronavirus (229E); assay: CPE reduction assay in HEL cells; type: cell-based; settings: read-out: Antiviral EC50, Human Coronavirus (229E)
[5] = test system: Staphylococcus aureus (ATCC 29213); assay: MIC, broth microdilution; type: cell-based; settings: ATCC29213, read-out: Minimum inhibitory concentration (MIC), SA
How it was run: (§2)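 Antibacterial MICs by CLSI broth microdilution in Mueller-Hinton broth. Test compounds and standard drugs are serially diluted two-fold from 512 to 0.25. The bacterial broth culture is grown 2-6 h to a 0.5 McFarland turbidity, then adjusted with sterile solution to the final inoculum.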

[6] = test system: Cryptococcus neoformans (ATCC 9011); assay: Agar disk diffusion, inhibition zone; type: cell-based; settings: 100 µg/8 mm disc, triplicate, mean ± SD
[7] = test system: MT4 cells; settings: MT4 cell cultures; colorimetric MTT cell viability assay
[8] = test system: Staphylococcus aureus (ATCC 29213); assay: Agar disk diffusion, inhibition zone; type: cell-based; settings: 100 µg/8 mm disc, triplicate, mean ± SD
How it was run: (§3)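 Agar disk diffusion on Mueller-Hinton agar plates seeded with a standard bacterial suspension. Test compound stock in DMSO, diluted with distilled water; 8 mm sterile filter-paper discs soaked in the solution. Ampicillin was the reference. Plates incubated at 35 °C for 24 h, in triplicate. Read-out is the average inhibition-zone diameter (mm) around each disc.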

[9] = test system: Klebsiella aerogenes (NCIM-2098); assay: Agar disk diffusion, inhibition zone; type: cell-based; settings: 100 µg/8 mm disc, triplicate, mean ± SD
[10] = test system: Coxsackie virus B4; assay: CPE reduction assay in Vero cells; type: cell-based; settings: Enterovirus B, read-out: Antiviral EC50, Coxsackie virus B4
[11] = test system: Pseudomonas aeruginosa (MCCB 0035); assay: MIC, broth microdilution; type: cell-based; settings: read-out: Minimum inhibitory concentration (MIC), PA
How it was run: as §1

[12] = test system: Influenza A/H1N1 A/Ned/378/05; assay: CPE reduction assay in MDCK cells; type: cell-based; settings: Influenza A virus
[13] = test system: Aspergillus fumigatus (NCIM 2081); assay: MIC, broth microdilution; type: cell-based; settings: NCIM2081, read-out: Minimum inhibitory concentration (MIC), AF
How it was run: (§4)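 Antifungal MICs by CLSI broth microdilution in Sabouraud liquid medium. Test compounds and standard drugs are serially diluted two-fold from 512 to 0.25. The fungal broth culture is grown 24 h at 35 °C to a 0.5 McFarland turbidity, then adjusted with sterile solution to the final inoculum.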

[14] = test system: Streptococcus pneumonia (ATCC 49619); assay: Agar disk diffusion, inhibition zone; type: cell-based; settings: 100 µg/8 mm disc, triplicate, mean ± SD
[15] = test system: Para-influenza-3 virus; assay: CPE reduction assay in Vero cells; type: cell-based, Parainfluenza-3 virus; settings: Vero, read-out: Antiviral EC50, Para-influenza-3 virus
[16] = test system: Human embryonic lung (HEL) cells; settings: HEL cell cultures; microscopically detectable alteration of normal cell morphology
[17] = test system: Sindbis virus; assay: CPE reduction assay in Vero cells; type: cell-based; settings: read-out: Antiviral EC50, Sindbis virus
[18] = test system: Reovirus-1; assay: CPE reduction assay in Vero cells; type: cell-based; settings: read-out: Antiviral EC50, Reovirus-1
[19] = test system: Adeno virus-2; assay: CPE reduction assay in HEL cells; type: cell-based; settings: read-out: Antiviral EC50, Adeno virus-2
[20] = test system: Influenza B B/Ned/537/05; assay: CPE reduction assay in MDCK cells; type: cell-based; settings: Influenza B virus, read-out: Antiviral EC50, Influenza B B/Ned/537/05, MTS
[21] = test system: Punta Toro virus; assay: CPE reduction assay in Vero cells; type: cell-based; settings: read-out: Antiviral EC50, Punta Toro virus
[22] = test system: Cryptococcus neoformans (ATCC 9011); assay: MIC, broth microdilution; type: cell-based; settings: ATCC9011, read-out: Minimum inhibitory concentration (MIC), CN
How it was run: as §4

[23] = test system: Vero cells; settings: Vero cell cultures; microscopically detectable alteration of normal cell morphology
[24] = test system: Madin Darby canine kidney (MDCK) cells; settings: dog
[25] = test system: Escherichia coli (ATCC 8739); assay: MIC, broth microdilution; type: cell-based; settings: ATCC8739, read-out: Minimum inhibitory concentration (MIC), EC
How it was run: as §1

[26] = test system: Aspergillus niger (NCIM 2191); assay: Agar disk diffusion, inhibition zone; type: cell-based; settings: 100 µg/8 mm disc, triplicate, mean ± SD
How it was run: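 For the fungal strain, discs soaked in test compound solution (DMSO stock diluted with distilled water) sat on seeded Mueller-Hinton agar. Clotrimazole was the reference. Incubation ran 48 h at 35 °C, in triplicate. Zone of growth inhibition recorded in mm as the mean diameter around each disc.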

[27] = test system: Lactobacillus casei (NCIM-2651); assay: Agar disk diffusion, inhibition zone; type: cell-based; settings: 100 µg/8 mm disc, triplicate, mean ± SD
[28] = test system: Escherichia coli (ATCC 8739); assay: Agar disk diffusion, inhibition zone; type: cell-based; settings: 100 µg/8 mm disc, triplicate, mean ± SD
How it was run: as §3

[29] = test system: Aspergillus fumigatus (NCIM 2081); assay: Agar disk diffusion, inhibition zone; type: cell-based; settings: 100 µg/8 mm disc, triplicate, mean ± SD
[30] = test system: Klebsiella aerogenes (NCIM-2098); assay: MIC, broth microdilution; type: cell-based; settings: NCIM2098, read-out: Minimum inhibitory concentration (MIC), KA
How it was run: as §2

[31] = test system: Bacillus cereus (NCIM-2458); assay: Agar disk diffusion, inhibition zone; type: cell-based; settings: 100 µg/8 mm disc, triplicate, mean ± SD
[32] = test system: Pseudomonas aeruginosa (MCCB 0035); assay: Agar disk diffusion, inhibition zone; type: cell-based; settings: 100 µg/8 mm disc, triplicate, mean ± SD
[33] = test system: Vaccinia virus; assay: microbe, parasite or virus in culture; type: cell-based; settings: Orthopoxvirus vaccinia, HEL, read-out: Antiviral EC50, Vaccinia virus
[34] = test system: Aspergillus niger (NCIM 2191); assay: MIC, broth microdilution; type: cell-based; settings: NCIM2191, read-out: Minimum inhibitory concentration (MIC), AN
How it was run: as §4

[35] = test system: Candida albicans (NCIM 2087); assay: Agar disk diffusion, inhibition zone; type: cell-based; settings: 100 µg/8 mm disc, triplicate, mean ± SD
[36] = test system: Salmonella typhimurium (NCIM-2501); assay: Agar disk diffusion, inhibition zone; type: cell-based; settings: 100 µg/8 mm disc, triplicate, mean ± SD
[37] = test system: Influenza A/H3N2 A/HK/7/87; assay: CPE reduction assay in MDCK cells; type: cell-based; settings: Influenza A virus
[38] = read-out: Antiviral EC50, Influenza A/H1N1 A/Ned/378/05, MTS
[39] = read-out: Antiviral EC50, Influenza A/H1N1 A/Ned/378/05, visual CPE score
[40] = read-out: Antiviral EC50, Influenza A/H3N2 A/HK/7/87, MTS
[41] = read-out: Antiviral EC50, Influenza A/H3N2 A/HK/7/87, visual CPE score

| SMILES | MIC [1] [µg/mL] | MIC [2] [µg/mL] | EC50 [3] [µM] | EC50 [4] [µM] | MIC [5] [µg/mL] | Diameter of growth inhibition zone, CN [6] [mm] | Minimum cytotoxic conc. [7] [µM] | Diameter of growth inhibition zone, KA [9] [mm] | EC50 [10] [µM] | MIC [11] [µg/mL] | EC50 [12, 38] [µM] | EC50 [12, 39] [µM] | MIC [13] [µg/mL] | Diameter of growth inhibition zone, SP [14] [mm] | EC50 [15] [µM] | Minimum cytotoxic conc. [16] [µM] | EC50 [17] [µM] | EC50 [18] [µM] | EC50 [19] [µM] | EC50 [20] [µM] | further results |
| --- | --- | --- | --- | --- | --- | --- | --- | --- | --- | --- | --- | --- | --- | --- | --- | --- | --- | --- | --- | --- | --- |
| Cc1ccc(S(=O)(=O)N2C(=O)CSC2c2ccccc2)cc1 (centres unmarked) [5a, 3-[(4-Methylphenyl)sulfonyl]-2-phenyl-1,3-thiazolidin-4-one] | 128 (≈ 384 µM) | 64 (≈ 192 µM) | > 100 | > 100 | 64 (≈ 192 µM) | 8.2 ± 0.5 | >125 | 07 ± 1.74 | > 100 | 128 (≈ 384 µM) | > 100 | > 100 | 64 (≈ 192 µM) | 08 ± 0.8 | > 100 | >100 | > 100 | > 100 | > 100 | > 100 | Diameter of growth inhibition zone, SA [8]: 13.8 ± 0.9 mm; EC50 [21]: > 100 µM; MIC [22]: 128 µg/mL (≈ 384 µM); Minimum cytotoxic conc. [23]: >100 µM; Cytotoxicity, Minimum cytotoxic conc. [24]: >100 µM; MIC [25]: 64 µg/mL (≈ 192 µM); Diameter of growth inhibition zone, AN [26]: 10.1 ± 1.1 mm; Diameter of growth inhibition zone, LC [27]: 10 ± 0.4 mm; Diameter of growth inhibition zone, EC [28]: 13.2 ± 1.1 mm; Diameter of growth inhibition zone, AF [29]: 10.2 ± 1.2 mm; MIC [30]: > 256 µg/mL; Diameter of growth inhibition zone, BC [31]: 08 ± 0.4 mm; Diameter of growth inhibition zone, PA [32]: 12.5 ± 0.6 mm; EC50 [33]: > 100 µM; MIC [34]: 32 µg/mL (≈ 96 µM); Diameter of growth inhibition zone, CA [35]: 10.8 ± 2.3 mm; Diameter of growth inhibition zone, ST [36]: 07 ± 1.5 mm; EC50 [37, 40]: > 100 µM; EC50 [37, 41]: > 100 µM |
| Cc1ccc(S(=O)(=O)N2C(=O)CSC2c2cccc(Br)c2)cc1 (centres unmarked) [5c, 2-(3-Bromophenyl)-3-[(4-methylphenyl)sulfonyl]-1,3-thiazolidin-4-one] | 32 (≈ 77.6 µM) | 32 (≈ 77.6 µM) | > 100 | > 100 | 32 (≈ 77.6 µM) | 7.5 ± 0.5 | >125 | 14 ± 0.6 | > 100 | 16 (≈ 38.8 µM) | > 100 | > 100 | 32 (≈ 77.6 µM) | 10 ± 0.9 | > 100 | >100 | > 100 | > 100 | > 100 | > 100 | Diameter of growth inhibition zone, SA [8]: 17 ± 1.2 mm; EC50 [21]: > 100 µM; MIC [22]: 64 µg/mL (≈ 155 µM); Minimum cytotoxic conc. [23]: >100 µM; Cytotoxicity, Minimum cytotoxic conc. [24]: >100 µM; MIC [25]: 16 µg/mL (≈ 38.8 µM); Diameter of growth inhibition zone, AN [26]: 12 ± 0.6 mm; Diameter of growth inhibition zone, LC [27]: 14 ± 0.43 mm; Diameter of growth inhibition zone, EC [28]: 19 ± 0.53 mm; Diameter of growth inhibition zone, AF [29]: 11 ± 1.5 mm; MIC [30]: 16 µg/mL (≈ 38.8 µM); Diameter of growth inhibition zone, BC [31]: 12 ± 0.32 mm; Diameter of growth inhibition zone, PA [32]: 16 ± 1.5 mm; EC50 [33]: > 100 µM; MIC [34]: 32 µg/mL (≈ 77.6 µM); Diameter of growth inhibition zone, CA [35]: 12.1 ± 0.9 mm; Diameter of growth inhibition zone, ST [36]: 12 ± 0.32 mm; EC50 [37, 40]: > 100 µM; EC50 [37, 41]: > 100 µM |
| Cc1ccc(S(=O)(=O)N2C(=O)CSC2c2ccc(C(C)C)cc2)cc1 (centres unmarked) [5n, 3-[(4-Methylphenyl)sulfonyl]-2-[4-(propan-2-yl)phenyl]-1,3-thiazolidin-4-one] | > 256 | > 256 | > 100 | > 100 | > 256 | 5 ± 0.3 | >125 | 07 ± 0.7 | > 100 | > 256 | > 100 | > 100 | > 512 | 07 ± 0.6 | > 100 | >100 | > 100 | > 100 | > 100 | > 100 | EC50 [21]: > 100 µM; MIC [22]: > 512 µg/mL; Minimum cytotoxic conc. [23]: >100 µM; Cytotoxicity, Minimum cytotoxic conc. [24]: >100 µM; MIC [25]: > 256 µg/mL; Diameter of growth inhibition zone, AN [26]: 10 ± 1.2 mm; Diameter of growth inhibition zone, LC [27]: 07 ± 0.30 mm; Diameter of growth inhibition zone, EC [28]: 08 ± 0.65 mm; Diameter of growth inhibition zone, AF [29]: 9.5 ± 0.9 mm; MIC [30]: > 256 µg/mL; Diameter of growth inhibition zone, BC [31]: 07 ± 0.1 mm; Diameter of growth inhibition zone, PA [32]: 8.5 ± 1.5 mm; EC50 [33]: > 100 µM; MIC [34]: > 256 µg/mL; Diameter of growth inhibition zone, CA [35]: 9 ± 1.5 mm; Diameter of growth inhibition zone, ST [36]: 07 ± 1.5 mm; EC50 [37, 40]: > 100 µM; EC50 [37, 41]: > 100 µM |

From paper PMC8268672 (Bioorganic Chemistry, 2021)
